Reference: ChEMBL document CHEMBL1151781, “Selectivity of inhibitors of endocannabinoid biosynthesis evaluated by activity-based protein profiling” (Bioorg Med Chem Lett, 2008)
Activity calls are given as the source filed them. No cut-off for these calls is given here.

Key:
[1] = molecular target: T1, Platelet-activating factor acetylhydrolase (Mus musculus) (UniProt Q60963); conditions: Brain, 50 uM
T1 sequence (whole entry): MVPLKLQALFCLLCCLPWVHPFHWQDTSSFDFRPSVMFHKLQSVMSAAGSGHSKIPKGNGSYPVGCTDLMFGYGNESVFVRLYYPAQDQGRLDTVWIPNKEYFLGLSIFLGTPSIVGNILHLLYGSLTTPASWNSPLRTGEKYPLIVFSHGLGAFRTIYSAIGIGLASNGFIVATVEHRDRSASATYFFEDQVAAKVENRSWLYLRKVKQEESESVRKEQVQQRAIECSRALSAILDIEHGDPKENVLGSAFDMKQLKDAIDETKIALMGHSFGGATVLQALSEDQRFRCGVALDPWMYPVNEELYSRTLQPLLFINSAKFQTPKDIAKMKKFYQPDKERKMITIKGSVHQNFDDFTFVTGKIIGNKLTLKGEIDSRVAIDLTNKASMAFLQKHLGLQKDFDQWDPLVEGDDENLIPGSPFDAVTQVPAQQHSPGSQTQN

[2] = molecular target: T2, Lysophosphatidylserine lipase ABHD12 (Mus musculus) (UniProt Q99LR1); conditions: Brain, 5 uM
T2 sequence (whole entry): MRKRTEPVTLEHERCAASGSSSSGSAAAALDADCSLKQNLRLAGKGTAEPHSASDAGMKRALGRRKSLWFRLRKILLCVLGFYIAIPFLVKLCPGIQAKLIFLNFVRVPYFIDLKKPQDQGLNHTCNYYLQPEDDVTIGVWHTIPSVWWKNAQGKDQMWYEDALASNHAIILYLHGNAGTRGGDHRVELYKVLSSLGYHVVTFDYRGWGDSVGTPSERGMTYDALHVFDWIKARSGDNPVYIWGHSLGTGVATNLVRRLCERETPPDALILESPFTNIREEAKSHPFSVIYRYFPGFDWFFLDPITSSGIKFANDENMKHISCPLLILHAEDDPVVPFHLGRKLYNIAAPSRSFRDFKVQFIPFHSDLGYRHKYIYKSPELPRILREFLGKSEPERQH

[3] = molecular target: T1, Platelet-activating factor acetylhydrolase (Mus musculus); assay: Inhibition of PLA2g7 in mouse brain assessed as reduction in spectral count at 5 uM treated for 30 mins by ABPP-MudPIT assay relative to control; assay type: tissue-based
Outline: (§1)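 Mouse brain proteome was treated with inhibitor at the stated single concentration, or DMSO as control, for 30 min. FP-biotin (5 μM) was then added for 120 min, followed by avidin enrichment and LC-MS (ABPP-MudPIT). Runs were in triplicate. Only hydrolases with >15 average spectral counts in control were quantified. Blockade is the percent reduction in average spectral counts versus DMSO; >60% defined a target.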

[4] = molecular target: T1, Platelet-activating factor acetylhydrolase (Mus musculus); assay: Inhibition of PLA2g7 in mouse brain by LC-MS analysis; assay type: tissue-based
[5] = molecular target: Acetylcholinesterase (Mus musculus) (UniProt P21836); assay: Inhibition of AChE in mouse brain assessed as reduction in spectral count at 5 uM treated for 30 mins by ABPP-MudPIT assay relative to control; assay type: tissue-based
Sequence of Acetylcholinesterase (Mus musculus) (P21836 whole entry): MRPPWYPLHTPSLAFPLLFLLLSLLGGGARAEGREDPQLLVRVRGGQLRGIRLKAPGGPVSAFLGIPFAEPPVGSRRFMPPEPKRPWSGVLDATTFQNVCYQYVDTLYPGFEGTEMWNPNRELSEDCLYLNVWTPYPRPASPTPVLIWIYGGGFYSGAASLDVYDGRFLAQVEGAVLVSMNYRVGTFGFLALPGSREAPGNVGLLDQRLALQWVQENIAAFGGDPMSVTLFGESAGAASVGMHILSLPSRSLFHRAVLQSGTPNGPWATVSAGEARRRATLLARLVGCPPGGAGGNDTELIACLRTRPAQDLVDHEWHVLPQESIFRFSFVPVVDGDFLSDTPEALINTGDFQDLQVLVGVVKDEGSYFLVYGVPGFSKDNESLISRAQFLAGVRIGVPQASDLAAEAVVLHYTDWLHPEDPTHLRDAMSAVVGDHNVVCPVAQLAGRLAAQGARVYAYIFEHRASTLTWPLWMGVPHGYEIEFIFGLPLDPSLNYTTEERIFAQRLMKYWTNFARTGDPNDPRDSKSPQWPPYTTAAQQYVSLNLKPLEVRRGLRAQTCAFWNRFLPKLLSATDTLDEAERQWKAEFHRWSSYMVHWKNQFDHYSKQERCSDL
Outline: as §1

SMILES	inhibition [1] [%]	inhibition [2] [%]	inhibition [3] [%]	Activity [4]	inhibition [5] [%]
CCCCCCCCCCC[C@@H](C[C@@H]1OC(=O)[C@H]1CCCCCC)OC(=O)[C@H](CC(C)C)NC=O [ORLISTAT]	> 60	> 60			
O=C(NCCCCCCNC(=O)ON=C1CCCCC1)ON=C1CCCCC1			> 60	Active	> 60
